Published values of several laboratories.
Compare with care: the assays were run in different laboratories.
Target: Vascular endothelial growth factor receptor 3 (FLT4, Homo sapiens, UniProt P35916)

| Structure (SMILES) | effect on | action | technique | concentration | measurement | value |
| --- | --- | --- | --- | --- | --- | --- |
| Cc1nn(C)cc1-c1nc2c(N3CCN(Cc4ccc(Cl)cc4)CC3)c(Cl)cnc2[nH]1 | binding | – | competition with immobilised ligand | 1 µM | remaining binding | 0% |
| CC(C)(C)c1cc(C=C(C#N)C#N)cc(Br)c1O | enzyme activity | inhibitor | – | 0.5 µM | remaining activity | 102% |
| Cn1cc(-c2cccc(N3CCc4c(sc5c4CC(C)(C)C5)C3=O)c2CO)cc(Nc2ccncn2)c1=O | enzyme activity | inhibitor | – | 1 µM | inhibition | 13% |
| COc1cc(Nc2ncc(F)c(Nc3ccc4c(n3)NC(=O)C(C)(C)O4)n2)cc(OC)c1OC | binding | – | – | 10 µM | inhibition | 100% |
| N#CC1(c2ccccn2)CCN(Cc2cc(C(=O)O)c(=O)n3ccccc23)CC1 | cell-free assay | – | competition with immobilised ligand | 1 µM | remaining binding | 100% |
| O=c1[nH]c2ccccc2n1C1CCN(Cc2ccc(-c3[nH]c4cc5ncnc5cc4nc3-c3ccccc3)cc2)CC1 | cell-free assay | – | – | 0.5 µM | remaining signal | 98.7% |
| COCc1c(-c2cc3cc(C)cc(OC)c3s2)c2c(N)ncnn2c1CN1CCNC(=O)C1 | cell-free assay | – | competition with immobilised ligand | 1 µM | inhibition | 93.8% |
| Cn1cncc1[C@@](O)(COc1ccc(C#N)cc1-c1ccc(OC(F)(F)F)cc1)c1ccc(C#N)cc1 | cell-free assay | – | competition with immobilised ligand | 1 µM | remaining binding | 90% |
| COc1ncccc1-c1cnn2ccc(N3CCN(C(=O)OC(C)C)CC3)nc12 | binding | – | competition with immobilised ligand | 1 µM | remaining binding | 99% |
| Cn1cc(-c2cc(F)cc(N3CCn4c(cc5c4CCCC5)C3=O)c2CO)cc(Nc2ccc(N3CCN(C4COC4)CC3)cn2)c1=O | enzyme activity | inhibitor | – | 0.1 µM | inhibition | 12% |
| Nc1ncc(-c2nc(N3CCOCC3)nc(N3CCOCC3)n2)c(C(F)F)n1 | cell-free assay | – | competition with immobilised ligand | 10 µM | remaining binding | 77% |
